# According to ChEMBL document CHEMBL3352313 (J Med Chem, 2014):
# Key:
# [1] = molecular target: Muscarinic acetylcholine receptor M3 (Homo sapiens, UniProt P20309); assay: Activity at human muscarinic acetylcholine receptor subtype 3 expressed in CHO cells by calcium mobilization assay acetylcholine; assay type: functional, cell-based
# Outline: (§1)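 Muscarinic subtype selectivity by fluorescence calcium mobilization in highly expressing CHO lines with similar receptor levels; Gi/o-coupled M2 and M4 cells co-transfected with chimeric Gqi5 to couple to Ca2+ mobilization. Read-outs are PAM EC50 and ACh max response. Mean ± SEM of at least three independent determinations.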
# Homo sapiens = species on record: Homo sapiens; assay: Selectivity index, ratio of EC50 for human muscarinic acetylcholine receptor subtype 1 to EC50 for human muscarinic acetylcholine receptor subtype 5
# [2] = molecular target: Muscarinic acetylcholine receptor M3 (Rattus norvegicus, UniProt P08483); assay: Activity at rat muscarinic acetylcholine receptor subtype 3 expressed in CHO cells by calcium mobilization assay; assay type: functional, cell-based; outline: as §1
# [3] = molecular target: Sigma non-opioid intracellular receptor 1 (Homo sapiens) (UniProt Q99720); assay: Displacement of radioligand from human sigma-1 receptor at 10 uM
# Outline: (§2)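 Pan Labs lead profiling radioligand binding battery of 68 GPCRs, ion channels and transporters, with test compound present at 10 μM.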
# [4] = Elimination half life in Sprague-Dawley rat 1 mg/kg, iv administered as single dose by LC/MS/MS utilizing electrospray ionization method; assay type: ADME, organism-based; set-up: dose 1 mg/kg, route intravenous; settings: in vivo, read-out: beta t1/2
# [5] = molecular target: T1, Muscarinic acetylcholine receptor M1 (Rattus norvegicus, UniProt P08482); assay: Activity at rat muscarinic acetylcholine receptor subtype 1 expressed in CHO cells by calcium mobilization assay; assay type: functional, cell-based; outline: as §1
# T1 sequence (P08482 whole entry): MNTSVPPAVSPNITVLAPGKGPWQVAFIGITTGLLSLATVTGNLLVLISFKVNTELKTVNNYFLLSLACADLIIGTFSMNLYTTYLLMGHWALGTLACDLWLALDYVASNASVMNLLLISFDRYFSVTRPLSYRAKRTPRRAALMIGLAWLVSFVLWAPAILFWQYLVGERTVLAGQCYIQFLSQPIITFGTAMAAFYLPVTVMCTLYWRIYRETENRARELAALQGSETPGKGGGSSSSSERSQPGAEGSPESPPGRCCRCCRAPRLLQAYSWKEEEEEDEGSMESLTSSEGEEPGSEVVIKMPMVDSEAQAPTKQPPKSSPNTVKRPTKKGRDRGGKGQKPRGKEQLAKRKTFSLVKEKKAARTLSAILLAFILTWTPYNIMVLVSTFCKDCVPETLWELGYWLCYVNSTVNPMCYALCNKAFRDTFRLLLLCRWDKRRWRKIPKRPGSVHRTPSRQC
# [6] = molecular target: T2, Muscarinic acetylcholine receptor M4 (Rattus norvegicus, UniProt P08485); assay: Activity at rat muscarinic acetylcholine receptor subtype 4 expressed in CHO cells co-transfected with chimeric Gqi5 by calcium mobilization assay; assay type: functional, cell-based; outline: as §1
# T2 sequence (P08485 whole entry): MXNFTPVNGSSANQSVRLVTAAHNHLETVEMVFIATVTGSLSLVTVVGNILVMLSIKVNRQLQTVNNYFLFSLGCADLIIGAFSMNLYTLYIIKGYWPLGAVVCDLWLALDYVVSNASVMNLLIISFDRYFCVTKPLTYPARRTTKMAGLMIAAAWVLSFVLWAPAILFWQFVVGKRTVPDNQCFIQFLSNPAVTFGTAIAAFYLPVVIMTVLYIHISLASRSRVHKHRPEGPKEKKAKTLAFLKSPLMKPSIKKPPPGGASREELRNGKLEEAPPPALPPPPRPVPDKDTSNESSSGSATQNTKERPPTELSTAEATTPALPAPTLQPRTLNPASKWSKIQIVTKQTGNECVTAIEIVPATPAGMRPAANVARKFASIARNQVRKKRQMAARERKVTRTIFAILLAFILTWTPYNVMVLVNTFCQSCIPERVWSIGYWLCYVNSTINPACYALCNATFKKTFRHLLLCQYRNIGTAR
# [7] = Apparent permeability in human Caco2 cells; assay type: ADME, cell-based; settings: caco-2
# [8] = molecular target: T3, Muscarinic acetylcholine receptor M2 (Homo sapiens, UniProt P08172); assay: Activity at human muscarinic acetylcholine receptor subtype 2 expressed in CHO cells co-transfected with chimeric Gqi5 by calcium mobilization assay; assay type: functional, cell-based; outline: as §1
# T3 sequence (P08172 whole entry): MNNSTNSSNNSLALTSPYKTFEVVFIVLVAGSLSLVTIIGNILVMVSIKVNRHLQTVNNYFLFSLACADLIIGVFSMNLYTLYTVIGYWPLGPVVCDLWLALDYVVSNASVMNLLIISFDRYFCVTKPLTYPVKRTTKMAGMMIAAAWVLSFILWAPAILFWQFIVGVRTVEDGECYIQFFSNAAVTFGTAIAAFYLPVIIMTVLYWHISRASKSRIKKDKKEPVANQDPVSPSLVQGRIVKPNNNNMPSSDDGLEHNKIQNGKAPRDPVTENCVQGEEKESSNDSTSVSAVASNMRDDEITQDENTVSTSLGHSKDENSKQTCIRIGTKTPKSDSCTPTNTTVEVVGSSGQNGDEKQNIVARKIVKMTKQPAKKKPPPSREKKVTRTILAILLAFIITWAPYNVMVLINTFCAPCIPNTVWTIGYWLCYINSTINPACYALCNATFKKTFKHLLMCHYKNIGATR
# [9] = molecular target: Cannabinoid receptor 1 (Homo sapiens) (UniProt P21554); assay: Displacement of radioligand from human CB1 receptor at 10 uM; outline: as §2
# [10] = Plasma clearance in Sprague-Dawley rat 1 mg/kg, iv administered as single dose by LC/MS/MS utilizing electrospray ionization method; assay type: ADME, organism-based; set-up: dose 1 mg/kg, route intravenous
# [11] = molecular target: T4, Muscarinic acetylcholine receptor M5 (Homo sapiens) (UniProt P08912); assay: Positive allosteric modulator activity at human muscarinic acetylcholine receptor subtype 5 expressed in CHO cells assessed as fold shift in acetylcholine-induced response at 10 uM by calcium mobilization assay; assay type: functional, cell-based
# T4 sequence (whole entry): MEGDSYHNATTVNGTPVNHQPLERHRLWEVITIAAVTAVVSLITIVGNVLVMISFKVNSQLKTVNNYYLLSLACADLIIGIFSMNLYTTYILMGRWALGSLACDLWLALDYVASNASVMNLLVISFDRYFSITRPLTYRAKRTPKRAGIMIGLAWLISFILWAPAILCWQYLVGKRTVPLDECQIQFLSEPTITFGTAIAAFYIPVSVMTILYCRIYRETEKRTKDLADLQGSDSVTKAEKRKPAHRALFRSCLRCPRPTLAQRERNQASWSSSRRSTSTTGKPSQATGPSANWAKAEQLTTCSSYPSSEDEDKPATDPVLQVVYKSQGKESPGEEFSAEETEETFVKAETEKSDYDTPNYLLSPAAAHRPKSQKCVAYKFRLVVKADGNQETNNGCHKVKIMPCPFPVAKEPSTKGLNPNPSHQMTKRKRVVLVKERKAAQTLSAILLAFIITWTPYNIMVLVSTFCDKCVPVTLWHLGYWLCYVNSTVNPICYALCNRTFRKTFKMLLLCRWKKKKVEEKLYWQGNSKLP
# Outline: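 In hM5 CHO cells by calcium mobilization, PAM at a fixed 10 μM or vehicle is added before an ACh concentration-response curve. Fold shift is the ratio of ACh potency without PAM to potency with PAM.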
# Chain of Muscarinic acetylcholine receptor M3 (Rattus norvegicus, UniProt P08483) (P08483 whole entry): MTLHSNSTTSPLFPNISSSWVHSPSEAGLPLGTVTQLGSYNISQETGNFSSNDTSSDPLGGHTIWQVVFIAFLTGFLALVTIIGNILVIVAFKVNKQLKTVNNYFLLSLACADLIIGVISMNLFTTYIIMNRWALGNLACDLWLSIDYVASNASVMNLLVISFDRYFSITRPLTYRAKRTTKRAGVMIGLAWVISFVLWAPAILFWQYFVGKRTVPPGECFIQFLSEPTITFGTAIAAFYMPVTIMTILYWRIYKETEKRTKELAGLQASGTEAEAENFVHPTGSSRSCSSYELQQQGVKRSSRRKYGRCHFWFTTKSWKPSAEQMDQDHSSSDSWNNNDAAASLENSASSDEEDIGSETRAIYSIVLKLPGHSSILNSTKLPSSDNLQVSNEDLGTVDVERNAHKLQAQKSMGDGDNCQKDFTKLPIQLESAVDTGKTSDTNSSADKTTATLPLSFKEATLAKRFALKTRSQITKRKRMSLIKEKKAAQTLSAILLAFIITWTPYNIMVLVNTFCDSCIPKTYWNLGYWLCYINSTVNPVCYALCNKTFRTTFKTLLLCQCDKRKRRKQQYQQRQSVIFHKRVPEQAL
# Chain of Sigma non-opioid intracellular receptor 1 (Homo sapiens) (Q99720 whole entry): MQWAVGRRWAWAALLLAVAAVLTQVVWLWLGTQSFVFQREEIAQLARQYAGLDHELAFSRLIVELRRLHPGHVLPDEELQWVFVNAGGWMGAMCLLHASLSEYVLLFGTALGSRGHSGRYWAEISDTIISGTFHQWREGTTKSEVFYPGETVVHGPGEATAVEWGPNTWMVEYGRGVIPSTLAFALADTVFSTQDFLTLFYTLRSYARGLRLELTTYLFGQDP
# Chain of Cannabinoid receptor 1 (Homo sapiens) (P21554 whole entry): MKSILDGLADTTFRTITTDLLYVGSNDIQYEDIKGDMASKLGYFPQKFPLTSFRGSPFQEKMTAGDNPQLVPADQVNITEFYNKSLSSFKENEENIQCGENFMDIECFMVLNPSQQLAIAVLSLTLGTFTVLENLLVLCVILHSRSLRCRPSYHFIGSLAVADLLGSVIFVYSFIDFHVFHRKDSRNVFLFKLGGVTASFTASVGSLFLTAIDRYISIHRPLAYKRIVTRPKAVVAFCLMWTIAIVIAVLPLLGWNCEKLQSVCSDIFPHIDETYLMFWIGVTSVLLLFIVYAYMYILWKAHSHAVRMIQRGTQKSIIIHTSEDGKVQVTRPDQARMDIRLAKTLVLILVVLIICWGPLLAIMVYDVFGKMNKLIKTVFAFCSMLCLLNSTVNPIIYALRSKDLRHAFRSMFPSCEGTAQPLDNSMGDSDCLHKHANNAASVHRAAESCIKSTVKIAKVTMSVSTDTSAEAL
# Chain of Muscarinic acetylcholine receptor M3 (Homo sapiens, UniProt P20309) (P20309 whole entry, looked up): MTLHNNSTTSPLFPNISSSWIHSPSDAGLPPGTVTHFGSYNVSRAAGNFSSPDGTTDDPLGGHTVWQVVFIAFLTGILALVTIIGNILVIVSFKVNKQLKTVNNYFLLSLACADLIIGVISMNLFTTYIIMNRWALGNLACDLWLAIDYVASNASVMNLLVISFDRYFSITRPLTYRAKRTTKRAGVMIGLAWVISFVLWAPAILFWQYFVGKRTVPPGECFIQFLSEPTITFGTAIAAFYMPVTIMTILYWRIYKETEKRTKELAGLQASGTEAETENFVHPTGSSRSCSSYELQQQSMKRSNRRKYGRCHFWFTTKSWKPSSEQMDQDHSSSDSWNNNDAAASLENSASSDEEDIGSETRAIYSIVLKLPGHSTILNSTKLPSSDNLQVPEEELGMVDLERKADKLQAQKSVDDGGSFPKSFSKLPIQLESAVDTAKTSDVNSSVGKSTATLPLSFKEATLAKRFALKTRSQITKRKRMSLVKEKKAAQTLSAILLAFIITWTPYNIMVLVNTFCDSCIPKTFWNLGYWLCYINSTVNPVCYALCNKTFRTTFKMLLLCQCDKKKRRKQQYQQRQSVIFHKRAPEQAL
compound,measurement,setting,value
CCN(Cc1ccccc1C(F)(F)F)C(=O)C1CCN(S(=O)(=O)c2ccc3[nH]ncc3c2)CC1,%max,[1],67%
same,Ratio EC50,Homo sapiens,> 10
same,EC50,[2],3.1 µM
same,inhibition,[3],53%
same,half-life,[4],22 min
same,EC50,[5],2 µM
same,EC50,[6],> 30 µM
same,Papp,[7],2.5 ×10⁻⁵ cm/s
same,EC50,[8],> 30 µM
same,inhibition,[9],50%
same,clearance,[10],66 mL/min/kg
same,fold change (FC),[11],9
